Columns and labels:
[1] = Inhibition of Plasmodium falciparum IspC expressed in recombinant Escherichia coli M15 by photometric assay
In short: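 His-tagged enzyme from E. coli M15 pREP4 pQEIspCplasart20, induced with 1 mM IPTG overnight at 30 °C, Ni-imidazole purified, about 95% pure. Inhibitor 1:3 over about 200–0.003 μM. DXP start, final 0.5–5.0 mM. 340 nm, room temperature. Nonlinear-regression IC50, ≥8 points.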

[2] = Inhibition of Escherichia coli IspC by photometric assay
In short: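 NADPH-coupled photometric read at 340 nm, room temperature. Inhibitor 1:3 dilutions over about 200–0.003 μM. Started with 1-deoxy-D-xylulose 5-phosphate, final 0.5–5.0 mM. IC50 from nonlinear regression of ≥8 points, mean ± SD; generally 2–3 independent determinations.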

[3] = target: T1, 1-deoxy-D-xylulose 5-phosphate reductoisomerase (Mycobacterium tuberculosis, UniProt P9WNS1); test: Inhibition of Mycobacterium tuberculosis IspC by photometric assay
T1 sequence (P9WNS1 whole entry): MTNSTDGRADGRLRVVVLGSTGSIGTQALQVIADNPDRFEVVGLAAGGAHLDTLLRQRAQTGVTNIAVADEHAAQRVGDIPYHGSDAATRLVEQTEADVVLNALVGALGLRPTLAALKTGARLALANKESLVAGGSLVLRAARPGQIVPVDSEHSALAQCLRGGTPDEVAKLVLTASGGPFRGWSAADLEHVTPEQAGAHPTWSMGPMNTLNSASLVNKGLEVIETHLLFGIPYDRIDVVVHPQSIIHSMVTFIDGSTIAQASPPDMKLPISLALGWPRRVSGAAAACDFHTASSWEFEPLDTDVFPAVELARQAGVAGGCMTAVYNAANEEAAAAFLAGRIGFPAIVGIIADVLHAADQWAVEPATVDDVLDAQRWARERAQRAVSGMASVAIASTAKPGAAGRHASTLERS
In short: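 Photometric NADPH-consumption assay at pH 7.6 (Tris) with 5 mM MgCl2, 5 mM DTT, 0.5 mM NADPH and 0.02 U IspC. Inhibitor 1:3 series covered about 200–0.003 μM. Started with 1-deoxy-D-xylulose 5-phosphate (0.5–5.0 mM final); A340 read at room temperature.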

Plasmodium falciparum [4] = test: Antimicrobial activity against chloroquine-sensitive blood stage forms of Plasmodium falciparum 3D7 after 3 days by HRP2-based ELISA; format: functional, organism-based; conditions: 3D7, 72 h
In short: (§1)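 Sorbitol-synchronized ring-stage parasites (0.05% parasitemia, 1.5% hematocrit, O Rh+ erythrocytes) in RPMI 1640/HEPES/glutamine/gentamycin/0.5% Albumax, 37 °C, 5% CO2, 5% O2. Added to plates precoated with 3-fold compound dilutions from DMSO stocks; 3-day incubation; plates freeze-thawed twice; HRP2 ELISA. Chloroquine control each run. IC50 from nonlinear regression of log concentration-response; mean of two independent duplicate determinations.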

Plasmodium falciparum [5] = test: Antimicrobial activity against chloroquine-resistant blood stage forms of Plasmodium falciparum Dd2 after 3 days by HRP2-based ELISA; format: functional, organism-based; conditions: Dd2, 72 h; in short: as §1

Structure (SMILES) | IC50 [1] [nM] | Ki [1] [nM] | IC50 [2] [nM] | IC50 [3] [nM] | IC50 (Plasmodium falciparum [4]) [nM] | IC50 (Plasmodium falciparum [5]) [nM]
CN(O)C(=O)CS[C@@H](c1ccccc1)P(=O)(O)O | 9.4 | 1.7 | 5.1 | 120 |  | 
CN(O)C(=O)CSC(c1cccc2ccccc12)P(=O)(O)O (racemic) | 9.8 |  | 140 | 550 | 380 | 510
CN(O)C(=O)CCC(c1ccc(F)c(F)c1)P(=O)(O)O (stereo unspecified) | 3.4 |  | 117 | 770 | 122 | 40
CN(O)C(=O)CS[C@H](c1ccccc1)P(=O)(O)O | 12000 | 2200 | 4000 | 83000 |  | 
Cc1ccc(C(CCC(=O)N(C)O)P(=O)(O)O)cc1 (stereo unspecified) | 14 |  | 286 | 1800 |  | 
Cc1ccc(C(SCC(=O)N(C)O)P(=O)(O)O)cc1 (racemic) | 18 |  | 33 | 110 | 111 | 95
O=CN(O)CCCP(=O)(O)O [FOSMIDOMYCIN] |  |  | 221 |  |  | 
CN(O)C(=O)CSC(c1ccc(F)c(F)c1)P(=O)(O)O (racemic) | 14 |  | 8.5 | 42 | 111 | 88
CN(O)C(=O)CCC(c1ccccc1)P(=O)(O)O (stereo unspecified) | 3.1 |  | 243 | 2000 | 90 | 74
CN(O)C(=O)CSC(c1ccccc1)P(=O)(O)O (racemic) | 24 | 4.4 | 8.2 | 280 | 30 | 75
CN(O)C(=O)COC(c1cccc2ccccc12)P(=O)(O)O (stereo unspecified) | 39 |  | 4600 | 15000 |  | 
Cc1ccc(C(OCC(=O)N(C)O)P(=O)(O)O)cc1 (stereo unspecified) | 25 |  | 320 | 4000 |  | 
O=C(CSC(c1ccc(Cl)c(Cl)c1)P(=O)(O)O)NO (racemic) | 200 |  | 44 | 720 | 540 | 870
CN(O)C(=O)CCC(c1cccc2ccccc12)P(=O)(O)O (stereo unspecified) | 9.4 |  | 3830 | 13000 |  | 
O=C(CCC(c1ccc(F)c(F)c1)P(=O)(O)O)NO (stereo unspecified) | 3.9 |  | 178 | 3400 | 75 | 65
CN(O)C(=O)CSC(c1ccc(Cl)c(Cl)c1)P(=O)(O)O (racemic) | 4.5 |  | 5.9 | 9.2 | 91 | 85
CN(O)C(=O)COC(c1ccc(Cl)c(Cl)c1)P(=O)(O)O (stereo unspecified) | 14 |  | 200 | 1600 |  | 
O=C(COC(c1ccccc1)P(=O)(O)O)NO (stereo unspecified) | 1500 |  | 20000 | 466000 |  | 
CN(O)C(=O)COC(c1ccccc1)P(=O)(O)O (stereo unspecified) | 37 |  | 940 | 16000 |  | 
O=C(CSC(c1ccc(F)c(F)c1)P(=O)(O)O)NO (racemic) | 15 |  | 77 | 1700 | 160 | 330
O=C(COC(c1ccc(F)c(F)c1)P(=O)(O)O)NO (stereo unspecified) | 3900 |  | 49000 | > 500000 | > 50000 | 
O=C(CSC(c1ccccc1)P(=O)(O)O)NO (racemic) | 110 |  | 600 | 15000 | 2900 | 3770
CN(O)C(=O)CCC(c1ccc(Cl)c(Cl)c1)P(=O)(O)O (stereo unspecified) | 2.8 |  | 208 | 280 |  | 
CN(O)C(=O)COC(c1ccc(F)c(F)c1)P(=O)(O)O (stereo unspecified) | 12 |  | 240 | 4600 |  | 
O=C(CCC(c1ccccc1)P(=O)(O)O)NO (stereo unspecified) | 12 |  | 592 | 14000 | 400 | 570

From ChEMBL document CHEMBL2429741 (J Med Chem, 2013)
